Compounds with a hit are over-represented: about 2.6% of the library has one in this group of screens.
TDP2 inh: human TDP2 enzyme inhibitors, primary screen, biochemical, epi absorbance, recombinant enzyme. inhibition, % at 12.8 µM. Tyrosyl-DNA phosphodiesterase 2 (Homo sapiens), O95551. 370,000 compounds, 0.34% hits. T5PNP hydrolysis, p-nitrophenol absorbance 415 nm;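 active = inhibition above the mean of all tested compounds plus 3 SD, set per campaign, cut at about 25% in these data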;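 also: 0% = DMSO with enzyme and 100% = buffer with substrate but no TDP2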
Target sequence (O95551 whole entry, looked up): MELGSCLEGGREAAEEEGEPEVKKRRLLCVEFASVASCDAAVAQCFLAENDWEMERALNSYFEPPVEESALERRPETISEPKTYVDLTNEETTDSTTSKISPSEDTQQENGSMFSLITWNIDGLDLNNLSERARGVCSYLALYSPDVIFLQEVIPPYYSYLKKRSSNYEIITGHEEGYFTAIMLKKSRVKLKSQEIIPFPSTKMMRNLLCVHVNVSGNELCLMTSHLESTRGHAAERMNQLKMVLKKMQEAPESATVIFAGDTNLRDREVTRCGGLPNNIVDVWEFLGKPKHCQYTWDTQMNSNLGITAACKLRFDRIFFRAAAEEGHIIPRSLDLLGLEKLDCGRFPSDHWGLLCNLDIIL
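Material: recombinant human TDP2; quantity: TDP2 enzyme at 120 nM final; medium: Tris-HCl pH 7.5 with MgCl2; compound: single concentration, 12.8 µM nominal, with 1% DMSO; incubation: 2 h enzyme incubation at 37 °C; signal: epi absorbance; measure: percent inhibition; benchmarks: high control without enzyme, low control DMSO plus TDP2; repeats: singlicate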
Apaf-1 inh: inhibitors of human Apaf-1 apoptosome, primary screen, biochemical, DEVD-Rh110 fluorescence, uHTS; Apoptotic protease-activating factor 1 (Homo sapiens), O14727; reconstituted apoptosome caspase-3 activity; inhibition, % at 20 µM; 330,000 compounds, 0.71% hits; active = inhibition of at least 40% at 20 µM;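 also: plate controls were DMSO wells for no effect and DEVD-CHO caspase inhibitor wells for full effect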
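Assay system: Apoptosome proteins | Medium: pH 7.5 Hepes buffer with CHAPS, BSA, DTT | Also added: Cytochrome c and DEVD-Rh110 substrate | Times: 30 min plus 50 min, RT | Detection: Rhodamine 110 fluorescence at Ex 480/Em 540 nm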
PRMT1 inh: PRMT1 methyltransferase inhibitors, primary screen, biochemical, fluorescence polarization; Protein arginine N-methyltransferase 1 (Homo sapiens), Q99873; inhibition, % at 2.79 µM; AID 652257, 2013; recombinant PRMT1, activity-based probe fluorescence polarization; 370,000 compounds, 1.3% hits;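 active = inhibition above about 21% made by adding two undisclosed values, limit read from the data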
PAD4 inh: human PAD4 inhibitors, primary screen, biochemical, fluorescence polarization, 1536-well format | Protein-arginine deiminase type-4 (Homo sapiens), Q9UM07 | recombinant PAD4, RCA probe fluorescence polarization | inhibition, % at 6.36 µM | 330,000 compounds, 0.41% hits | AID 485272, 2010;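 active = percent inhibition above a cutoff equal to the mean of all tested compounds plus 3 SD, cut at about 15% in these data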;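 also: 0% = PAD4 with RCA probe and DMSO and 100% = probe without PAD4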
GSTO1 inh: inhibitors of recombinant GSTO1, primary screen, counter-screen for RBBP9 inhibitor project, biochemical, fluorescence polarization; Glutathione S-transferase omega-1 (Homo sapiens), P78417; activity-based probe fluorescence polarization; inhibition, % at 5.96 µM; 300,000 compounds, 1.1% hits; AID 1974, 2009;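 active = inhibition above the campaign mean inhibition plus 3 SD, cut at about 35% in these data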;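 also: 0% = GSTO1-1 with DMSO and 100% = wells lacking GSTO1-1 enzyme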
Target sequence (P78417 whole entry, looked up): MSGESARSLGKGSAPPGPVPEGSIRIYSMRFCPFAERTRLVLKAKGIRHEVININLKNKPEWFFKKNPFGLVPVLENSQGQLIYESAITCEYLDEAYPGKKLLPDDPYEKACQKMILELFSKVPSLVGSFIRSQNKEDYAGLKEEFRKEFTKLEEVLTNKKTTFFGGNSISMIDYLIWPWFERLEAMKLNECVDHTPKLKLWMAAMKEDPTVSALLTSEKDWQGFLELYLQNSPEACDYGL
PAD4 FP conf: human PAD4 inhibitors, confirmation, biochemical, fluorescence polarization; shares compounds with PAD4 inh; recombinant PAD4, RCA probe fluorescence polarization; inhibition, % at 6.36 µM; 1,200 compounds, 28% hits;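 active = mean inhibition across replicates above the hit cutoff set by the earlier primary screen, cut at about 15% in these data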;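 also: inhibitors block active-site labeling by the probe so polarization falls; 0% = PAD4 with probe and DMSO and 100% = probe without PAD4 enzyme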
* = called active by the depositor.

What do the screens show for `CCOC(=O)[C@H]1[C@H]2COc3cc(OC)ccc3[C@@H]2N2C(=O)c3cc(C)ccc3NC(=O)[C@@]12C`?
TDP2 inh: 4; Apaf-1 inh: 12; PRMT1 inh: -4; PAD4 inh: 16*; GSTO1 inh: 2; PAD4 FP conf: 9

How did CCN1/C(=C/c2ccc3ccccc3[n+]2CCCS(=O)(=O)[O-])C=Cc2cc(C)ccc21 do in these assays?
TDP2 inh: -7; PRMT1 inh: 1

What do the screens show for `CCC(=O)Oc1ccc(C(=O)Nc2cccc(C(=O)NC(C)(C)C)c2)cc1`?
TDP2 inh: 2; Apaf-1 inh: -3; PRMT1 inh: 4; PAD4 inh: 115*; GSTO1 inh: -4; PAD4 FP conf: -3

What do the screens show for `COc1ccc(NC(=S)NC(=O)c2cncc(Br)c2)cc1`?
TDP2 inh: -9; Apaf-1 inh: -4; PRMT1 inh: -6; PAD4 inh: -4; GSTO1 inh: 9

How did COc1ccc(NC(=O)c2c(NC(=O)CNCC(C)C)sc3c2CCC3)c(OC)c1 do in these assays?
TDP2 inh: 12; Apaf-1 inh: -2; PRMT1 inh: -1; PAD4 inh: -2; GSTO1 inh: 3

How did CN(C)S(=O)(=O)c1cccc(NC(=O)CCCc2nc3ccccc3c(=O)[nH]2)c1 do in these assays?
TDP2 inh: -6; Apaf-1 inh: 1; PRMT1 inh: 1; PAD4 inh: 29*; GSTO1 inh: -2; PAD4 FP conf: 7

What do the screens show for `Cc1ccc(C(=O)CSC2=C(C#N)C(c3ccco3)C3=C(CCCC3=O)N2)cc1` (stereo unspecified)?
TDP2 inh: -13; Apaf-1 inh: 24; PRMT1 inh: 21; PAD4 inh: -1; GSTO1 inh: -4

Results for O=C(N/N=C\c1ccc(-c2ccccc2[N+](=O)[O-])o1)C1COc2cc3ccccc3cc2O1 (stereo unspecified) ?
TDP2 inh: 5; Apaf-1 inh: 81*; PRMT1 inh: 3; PAD4 inh: 17*; GSTO1 inh: 13; PAD4 FP conf: -5

Results for O=C(Nc1ccc(Cl)cc1Cl)c1ccc2c(c1)OCCO2 ?
TDP2 inh: -6; Apaf-1 inh: -3; PRMT1 inh: -1; PAD4 inh: 3

How did CC(C)c1ccc(N(C(=O)c2cc3ccccc3oc2=O)C2C=CS(=O)(=O)C2)cc1 (stereo unspecified) do in these assays?
TDP2 inh: -1; Apaf-1 inh: 13; PRMT1 inh: -3; PAD4 inh: 17*; GSTO1 inh: 4; PAD4 FP conf: -5

How did CC(C)c1ccc(/C=C(\NC(=O)c2ccccc2)C(=O)NCCN2CCOCC2)cc1 do in these assays?
TDP2 inh: -2; Apaf-1 inh: 5; PRMT1 inh: -5; PAD4 inh: 0; GSTO1 inh: -1

Results for O=C(N/N=C/c1cn(-c2cccs2)nc1-c1ccccc1)c1ccccc1O ?
TDP2 inh: -10; Apaf-1 inh: 15; PRMT1 inh: -1; PAD4 inh: 27*; GSTO1 inh: -29; PAD4 FP conf: -3

Results for COc1ccc(CCNC(=O)c2ccc(NC(=O)CC3SC(N4CCCC4)=NC3=O)cc2)cc1 (stereo unspecified) ?
TDP2 inh: 4; Apaf-1 inh: 7; PRMT1 inh: -3; PAD4 inh: 3; GSTO1 inh: -2

How did Nn1c(SCc2ccc(Br)cc2)nnc1-c1n[nH]c2c1CCC2 do in these assays?
TDP2 inh: 0; PRMT1 inh: -2

Results for O=C(Oc1ccc(-c2cnc3ccccc3n2)cc1)c1ccco1 ?
TDP2 inh: -5; Apaf-1 inh: -4; PRMT1 inh: 6; PAD4 inh: 36*; GSTO1 inh: 1; PAD4 FP conf: 35*

How did O=[N+]([O-])c1ccc(C2CC(c3ccccc3)=Nc3ccccc3S2)cc1 (stereo unspecified) do in these assays?
TDP2 inh: -23; Apaf-1 inh: 16; PRMT1 inh: 79*; PAD4 inh: 22*; GSTO1 inh: 3; PAD4 FP conf: 3

Results for N#CC(C#N)=C1C=C2C=C(N3CCCCC3)CCC2CC1 (stereo unspecified) ?
PAD4 inh: 49*; GSTO1 inh: -26; PAD4 FP conf: 21*

What do the screens show for `CC(C)(C)c1cc[n+](-c2[nH]c(=O)sc2/C=N/N=C(\[O-])c2cccnc2)cc1`?
TDP2 inh: 8; Apaf-1 inh: 8; PRMT1 inh: 1; PAD4 inh: -1; GSTO1 inh: -1

What do the screens show for `Cn1nnnc1SCC(=O)N1CCN(S(=O)(=O)c2ccc(Cl)cc2)CC1`?
TDP2 inh: 1; Apaf-1 inh: -7; PRMT1 inh: 1; PAD4 inh: 17*; GSTO1 inh: 0; PAD4 FP conf: -4

How did O=c1ccc2c(-c3ccccc3)c3ccc(O)cc3oc-2c1 do in these assays?
TDP2 inh: 21; Apaf-1 inh: 13; PRMT1 inh: 90*; PAD4 inh: 29*; GSTO1 inh: -3; PAD4 FP conf: 63*

What do the screens show for `COc1cccc2cc(C(=O)NC3CC(C)(C)NC(C)(C)C3)c(=O)oc12`?
Apaf-1 inh: 12; PAD4 inh: 79*; GSTO1 inh: 4; PAD4 FP conf: -1

How did COc1ccc(N2CCCC2)c(NC(=O)COc2ccccc2)c1 do in these assays?
TDP2 inh: -3; Apaf-1 inh: 15; PRMT1 inh: 2; PAD4 inh: 1; GSTO1 inh: 2

What do the screens show for `CCNc1c([N+](=O)[O-])c(=O)n(CC)c2ccccc12`?
TDP2 inh: 0; Apaf-1 inh: -3; PRMT1 inh: 2; PAD4 inh: -2; GSTO1 inh: 0

What do the screens show for `COc1ccc(S[C@@H](CCN2CC[C@H](NC(=O)OCc3ccccc3)CCC2=O)c2ccccc2)cc1`?
TDP2 inh: 2; Apaf-1 inh: 37; PRMT1 inh: 1; PAD4 inh: -2

Results for CCC1C(=O)N=C(SCC(=O)Nc2ccc(C(=O)OC)cc2)NC1=O (stereo unspecified) ?
TDP2 inh: -10; Apaf-1 inh: -12; PRMT1 inh: 11; PAD4 inh: 16*; GSTO1 inh: 0; PAD4 FP conf: 21*

High-throughput results as filed in PubChem.
